TRPC4 potent = TRPC4 (mouse) allosteric potentiation; actives 0.42% (n = 310,000); Q9QUQ5; HEK293 TRPC4beta/mu-opioid, DAMGO EC20, Fluo-4 Ca2+ flux; active compounds read high; B-score at 10 µM;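 active = B-score of calcium response area above 5 SD of library B-scores, with initial fluorescence ratio within 5 SD of library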;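 also: B-score of integrated fluorescence ratio over time as area under calcium response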
Target sequence (Q9QUQ5 whole entry, looked up): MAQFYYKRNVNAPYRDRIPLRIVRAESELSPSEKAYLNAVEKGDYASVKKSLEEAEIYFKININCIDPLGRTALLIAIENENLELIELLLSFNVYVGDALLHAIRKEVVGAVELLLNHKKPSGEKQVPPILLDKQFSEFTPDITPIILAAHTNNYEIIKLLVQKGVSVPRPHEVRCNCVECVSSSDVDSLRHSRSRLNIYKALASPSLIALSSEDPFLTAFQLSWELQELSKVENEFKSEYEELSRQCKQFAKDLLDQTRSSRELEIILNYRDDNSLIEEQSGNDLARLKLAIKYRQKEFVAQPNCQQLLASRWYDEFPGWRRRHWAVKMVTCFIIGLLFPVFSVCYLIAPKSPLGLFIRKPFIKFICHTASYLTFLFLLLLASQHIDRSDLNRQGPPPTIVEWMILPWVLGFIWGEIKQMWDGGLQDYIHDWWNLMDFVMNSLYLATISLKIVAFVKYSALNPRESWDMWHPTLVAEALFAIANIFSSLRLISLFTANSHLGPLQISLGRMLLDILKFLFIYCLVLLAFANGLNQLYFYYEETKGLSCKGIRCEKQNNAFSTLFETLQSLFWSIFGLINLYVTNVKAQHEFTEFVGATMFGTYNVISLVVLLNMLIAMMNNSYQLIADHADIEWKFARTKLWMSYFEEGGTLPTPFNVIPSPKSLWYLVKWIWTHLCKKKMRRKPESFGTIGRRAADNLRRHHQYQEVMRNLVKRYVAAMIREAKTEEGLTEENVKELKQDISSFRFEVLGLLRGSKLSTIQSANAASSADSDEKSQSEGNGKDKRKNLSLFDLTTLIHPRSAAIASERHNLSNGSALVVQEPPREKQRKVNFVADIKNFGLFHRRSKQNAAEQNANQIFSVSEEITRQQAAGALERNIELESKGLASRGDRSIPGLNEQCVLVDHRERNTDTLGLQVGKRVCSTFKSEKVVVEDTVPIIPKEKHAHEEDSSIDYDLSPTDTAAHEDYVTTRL
TRPC6 activator = mouse TRPC6 channel activation. HEK293-TRPC6 membrane potential dye fluorescence; active compounds read high. B-score at 10 µM. actives 0.13% (n = 310,000);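 active = B-score of the integrated fluorescence ratio above library mean plus 3 SD, and starting fluorescence ratio within library mean plus 5 SD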;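 also: higher score means more depolarization so channel activation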
TRPC4 block = inhibitors of mouse TRPC4 channel; Q9QUQ5; HEK293 TRPC4beta/mu-opioid, DAMGO-evoked Fluo4 calcium flux; active compounds read low; B-score at 10 µM; actives 0.39% (n = 300,000); AID 2247;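 active = B-score over 3 SD under the library average, no early fluorescence shift, positive overall ratio signal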
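Assay system – HEK293 line stably carrying TRPC4beta and mu-opioid receptor · Doses – single dose · Detection – Fluo4 calcium-dye fluorescence, kinetic read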
TRPC4 act = TRPC4 (mouse) channel activation; HEK293 TRPC4beta/mu-opioid, Fluo4 calcium fluorescence; active compounds read high; B-score at 10 µM; actives 0.49% (n = 310,000); AID 2237;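 active = B-score above 5 SD of library B-scores, and initial fluorescence ratio not above library mean plus 5 SD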;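 also: positive B-score marks a calcium rise read as TRPC4 activation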
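Assay system: HEK293 cells stably co-expressing mouse TRPC4beta and mu-opioid receptor / Timing: Fluo4 dye loading 45 min at room temperature, 110 s recording / Signal: Fluo4 calcium-sensitive dye fluorescence, kinetic, 1 Hz baseline / Read-out: integrated baseline-normalised fluorescence ratio, converted to per-well B score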
TRPC6 inh = mouse TRPC6 channel inhibition; HEK293-TRPC6, membrane potential dye, ACh-evoked depolarization; active compounds read low; B-score at 10 µM; Q61143; actives 1.1% (n = 310,000);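 active = B-score under library mean minus 3 SD, initial fluorescence not abnormally high, positive integrated signal ratio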;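 also: B-score derived from integrated fluorescence ratio over the kinetic read; more negative B-score means stronger inhibition of depolarization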
The depositor's hits bear a star; i = inactive. Only some compounds are listed: those with a hit (about 2.3% of all), similar ones and a draw of the others.

SMILES	TRPC4 potent	TRPC6 activator	TRPC4 block	TRPC4 act	TRPC6 inh
O=C(O)c1nn(CC(=O)N2CCN(c3ncc(C(F)(F)F)cc3Cl)CC2)c(=O)c2ccccc12	15*	i	i	i	i
O=C(N/N=C/c1sc(N2CCOCC2)nc1-c1ccccc1)c1ccc(O)cc1	i	i	i	i	i
CCOCCCNC(=O)/C(C#N)=C/c1ccc(Cl)c([N+](=O)[O-])c1	18*	i	i	i	i
COc1ccc(CNCc2cc3c(cc2[N+](=O)[O-])OCO3)cc1	i	i	i	i	-5.26*
CCCSc1nc(N)nc(-c2cccs2)c1C#N	i	i	-6*	i	i
Cc1ccc(NC(=O)C2CC(O)CN2C(=O)OCc2ccccc2)cc1C (stereo not drawn)	i	i	i	i	i
Cc1cc(N2CCOCC2)nc2ccccc12	i	i	i	i	i
CC(C)c1ccc(OCc2ccc(C(=O)N3CCCC3)o2)cc1	42*	i	i	i	i
COc1ccc(C)cc1Nc1n[n+](-c2ccccc2)c(-c2c(Cl)cccc2Cl)s1	i	i	i	67*	-5.36*
CCN1/C(=C\c2ccc3cc(C)ccc3[n+]2CC)Sc2cc(C)c(C)cc21	29*	i	i	131*	i
CC(=O)N1CCN(c2nc(CC(C)C)c3c(c2C#N)CCC3)CC1	i	i	i	i	i
Cc1cc(C)n(S(=O)(=O)c2ccc(F)cc2)n1	i	i	i	i	i
Oc1cccc(CCC2CCCCN2Cc2cn[nH]c2-c2ccc3c(c2)OCO3)c1 (stereo not drawn)	i	i	i	43*	i
NCCNc1ccc([N+](=O)[O-])cc1	i	i	i	62*	i
Cc1ccccc1-n1c(SCc2cccc(F)c2)nc2[nH]ncc2c1=O	13*	i	i	i	i
CC(Oc1ccc2cc(-c3ccccc3)c(=O)oc2c1)C(=O)NCC1CCC(C(=O)O)CC1 (stereo not drawn)	i	i	i	i	i
O=C(CN1CCC(C(=O)c2ccc3c(c2)OCCO3)CC1)NCc1ccccc1	i	i	i	i	i
CCCn1ncc(CN2CCC(n3nccc3NC(=O)CCc3ccccc3)CC2)c1C	i	i	i	100*	i
NC(=O)c1cc(C(=O)Cc2ccc(Cl)cc2)c[nH]1	i	i	i	i	i
COc1ccc(CCn2c(S)nc3ccccc3c2=O)cc1	i	i	i	i	i
CCSc1nc(N)c2c3c(sc2n1)CN(C)CC3	i	i	i	i	-5.28*
Nc1nc(=S)c2ncn(C3CCCC3)c2[nH]1	i	i	i	i	i
Cc1cc(NCc2ccccc2)nc2ccccc12	i	i	-7*	51*	i
Cc1ccc(C)c(OCCCN2CCNCC2)c1	i	i	i	i	i
CN1CCN(NC(=O)c2ccc(Cl)c([N+](=O)[O-])c2)CC1	i	i	i	44*	i
SMILES	TRPC4 potent	TRPC6 activator	TRPC4 block	TRPC4 act	TRPC6 inh
CC1CN(C(=O)c2ccc(-c3ccccc3Cl)o2)CC(C)O1 (stereo not drawn)	i	i	i	i	i
Cc1cc(C)c(O)c(C2(O)C(=O)c3ccccc3C2=O)c1	i	i	i	i	i
Cc1ccc(C)c(S(=O)(=O)/N=C2\C=C(NS(=O)(=O)c3ccccc3)C(=O)c3ccccc32)c1	i	i	-7*	i	i
Cc1cc(-c2cn3ccccc3n2)c(C)n1-c1ccccc1	i	i	-7*	i	i
O=C(Nc1nnc(-c2ccccc2Cl)o1)c1nc2ccccc2s1	i	i	i	185*	i
COc1ccc(CN2CCC(n3nccc3NC(=O)CCc3ccccc3)CC2)c(C)c1C	i	i	i	82*	i
COc1ccc(C2C(O)C(c3c[nH]c4ccccc34)=NN2C(=O)CCl)cc1 (stereo not drawn)	21*	i	i	i	i
FC(F)(F)c1cnc(N2CCN(C(=S)NCc3ccccc3)CC2)c(Cl)c1	i	i	i	i	i
O=C(NCCc1ccccc1)C(=O)Nc1ccc([N+](=O)[O-])cc1	i	i	i	i	i
CC(C)=CCN1CCN(Cc2cn[nH]c2C2CCCCC2)CC1CCO (stereo not drawn)	i	i	i	i	i
COc1cc2c(cc1OC)CN(C(=O)CNS(=O)(=O)c1ccc(C)c(C)c1)CC2	i	i	i	i	i
CCc1ccc(CNc2ccc3c(c2)ncn3CC)cc1	i	i	i	i	-5.05*
COc1ccc(C(=O)N(c2ccccc2)C2C=CS(=O)(=O)C2)cc1 (stereo not drawn)	i	i	i	i	i
Cc1ccc(-c2nc(C)sc2CC(=O)OCC(=O)Nc2cccc([N+](=O)[O-])c2)cc1	i	i	i	i	i
CN(C)CC/C=C1/c2ccc(F)cc2Sc2ccc(Cl)cc21	i	i	i	i	-5.84*
CN1CCN(c2nc(-c3cccnc3)nc3scc(-c4ccccc4)c23)CC1	i	i	-7*	64*	i
COCc1ccc(CN2CCCC(C(=O)Nc3ccc(-c4cscn4)cc3)C2)o1 (stereo not drawn)	i	i	i	i	i
O=C(Nc1nc2ccccc2[nH]1)c1cccs1	i	i	i	i	i
CCCN1CCC(NC(=O)Nc2ccccc2C(=O)OC)CC1	i	i	i	71*	i
O=C(NCCO)c1cc(-c2cc(C(=O)NCCO)c3ccccc3n2)nc2ccccc12	i	i	i	i	i
N#Cc1ccc(OCC(O)CN2CCN(CC(O)COc3ccc(C#N)cc3)CC2)cc1 (stereo not drawn)	i	i	i	i	i
Nc1ccc(N(CCO)CCO)cc1	i	i	i	i	i
COc1cccc(N2C(=O)CC(N3CCN(CCN=CC4=C(O)CC(C)(C)CC4=O)CC3)C2=O)c1 (stereo not drawn)	16*	i	i	i	i
